# Test results from ChEMBL document CHEMBL1137302 (J Med Chem, 2006).
# The source made the active and inactive calls. No cut-off for these calls is given here.
# Tests used:
# D(4) dopamine receptor [1] = molecular target: T1, D(4) dopamine receptor (Homo sapiens, UniProt P21917); test: (§1) Agonist activity at human D4.4 receptor in HEK293 cells coexpressing G-alpha-qo5 by FLIPR; assay type: functional, cell-based
# T1 sequence (P21917 whole entry): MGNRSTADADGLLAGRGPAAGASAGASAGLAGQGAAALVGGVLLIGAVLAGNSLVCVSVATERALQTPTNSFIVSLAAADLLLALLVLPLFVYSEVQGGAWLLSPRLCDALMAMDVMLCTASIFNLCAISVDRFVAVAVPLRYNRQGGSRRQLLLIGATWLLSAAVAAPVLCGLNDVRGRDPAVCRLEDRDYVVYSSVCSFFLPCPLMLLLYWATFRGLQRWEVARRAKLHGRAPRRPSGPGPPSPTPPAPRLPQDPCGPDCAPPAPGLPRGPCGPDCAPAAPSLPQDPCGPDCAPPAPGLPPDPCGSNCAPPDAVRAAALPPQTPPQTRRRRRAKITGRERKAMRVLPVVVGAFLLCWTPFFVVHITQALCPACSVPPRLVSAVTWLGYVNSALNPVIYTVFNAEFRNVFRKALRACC
# [2] = molecular target: T2, D(4) dopamine receptor (Homo sapiens) (UniProt P21917); test: Activity at human D4.4 receptor in HEK293 cells co-expressing Galphaqo5 by FLIPR; assay type: functional, cell-based
# T2 sequence (whole entry): T1 sequence (P21917 whole entry)
# Rattus norvegicus [3] = test: Proerectile activity in rat measured as incidence of penile erection at 0.01 umol/kg, sc; assay type: functional
# Summary of the method: (§2)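 Conscious male rats dosed subcutaneously. Penile erection incidence scored over 60 min after injection; values are % ± SEM, with significance tested against control.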
# D(2) dopamine receptor [4] = molecular target: T3, D(2) dopamine receptor (Homo sapiens, UniProt P14416); test: Displacement of [125I]7-OH-PIPAT from human D2L receptor expressed in HEK293 cell membrane; assay type: cell membranes
# T3 sequence (P14416 whole entry): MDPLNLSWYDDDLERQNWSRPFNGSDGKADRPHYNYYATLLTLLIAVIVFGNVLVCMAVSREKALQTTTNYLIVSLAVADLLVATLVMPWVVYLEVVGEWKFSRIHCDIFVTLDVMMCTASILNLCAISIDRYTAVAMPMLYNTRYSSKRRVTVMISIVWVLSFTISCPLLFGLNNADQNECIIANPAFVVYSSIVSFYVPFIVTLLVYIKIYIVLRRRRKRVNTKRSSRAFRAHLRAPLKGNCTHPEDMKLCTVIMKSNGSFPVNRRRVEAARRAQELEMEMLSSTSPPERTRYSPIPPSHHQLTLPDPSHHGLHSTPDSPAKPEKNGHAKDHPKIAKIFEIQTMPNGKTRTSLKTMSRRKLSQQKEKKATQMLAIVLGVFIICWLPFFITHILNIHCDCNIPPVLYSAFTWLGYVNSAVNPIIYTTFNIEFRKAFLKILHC
# [5] = molecular target: T2, D(4) dopamine receptor (Homo sapiens); test: Agonist activity at human D4.4 receptor in HEK293 cells coexpressing G-alpha-qo5 by FLIPR upto 10 uM; assay type: functional, cell-based
# [6] = molecular target: T2, D(4) dopamine receptor (Homo sapiens); test: as §1; assay type: functional, cell-based
# D(4) dopamine receptor [7] = molecular target: T1, D(4) dopamine receptor; test: Displacement of [3H]A369508 from human D4 receptor expressed in HEK293 cell membrane; assay type: cell membranes
# D(2) dopamine receptor [8] = molecular target: T3, D(2) dopamine receptor; test: Agonist activity at human D2 receptor in HEK293 cells coexpressing G-alpha-qo5 by FLIPR; assay type: functional, cell-based
# [9] = Bioavailability in Sprague-Dawley rat at 1 mg/kg, po; assay type: ADME, organism-based; conditions: in vivo
# Summary of the method: (§3)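 Single 1 mg/kg dose given iv, sc or orally to Sprague-Dawley rats, dogs and monkeys; plasma concentrations followed over time (mean ± SEM, n = 3). Cmax, AUC, half-life, clearance and bioavailability calculated from the curves.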
# [10] = Half life in Sprague-Dawley rat at 1 mg/kg, sc; assay type: ADME, organism-based; parameters: dose 1 mg/kg, route subcutaneous; conditions: in vivo; summary of the method: as §3
# Rattus norvegicus [11] = test: Proerectile activity in rat measured as incidence of penile erection at 0.03 umol/kg, sc; assay type: functional; summary of the method: as §2
# D(2) dopamine receptor [12] = molecular target: T3, D(2) dopamine receptor; test: Binding affinity at human D2L receptor by displacement of [125I]-7-OH-PIPAT in membranes
# D(4) dopamine receptor [13] = molecular target: T1, D(4) dopamine receptor; test: Displacement of [3H]spiperone from human D4 receptor expressed in HEK293 cell membrane; assay type: cell membranes
# [14] = Bioavailability in Sprague-Dawley rat at 1 mg/kg, sc; assay type: ADME, organism-based; conditions: in vivo; summary of the method: as §3
# Mustela putorius furo [15] = organism: Mustela putorius furo; test: Induction of emesis in ferret; assay type: functional, organism-based
# [16] = molecular target: cGMP-specific 3',5'-cyclic phosphodiesterase (Homo sapiens) (UniProt O76074); test: Activity at PDE5 at 10 uM
# Summary of the method: (§4)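 Broad selectivity panel (over 70 receptors, ion channels and neuronal receptors, PDE1-6 included) run at a single 10 µM concentration.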
# Rattus norvegicus [17] = test: Proerectile activity in rat measured as incidence of penile erection at 0.3 umol/kg, sc; assay type: functional
# Summary of the method: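 Conscious male rats were given a single subcutaneous injection and observed for penile erections over the following 60 min. The read-out was the incidence of erections, expressed as % of animals ± SEM (n = 12–32 animals per group), with significance tested against controls. The value is the maximal incidence at the maximally effective dose.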
# [18] = molecular target: Phosphodiesterase 6 (Homo sapiens) (UniProt Q13956+P18545+P35913+O43924+P16499+P51160); test: Activity at PDE6 at 10 uM; assay type: protein assay; summary of the method: as §4
# [19] = Half life in Sprague-Dawley rat at 1 mg/kg, po; assay type: ADME, organism-based; parameters: dose 1 mg/kg, route oral; conditions: in vivo; summary of the method: as §3
# [20] = molecular target: Phosphodiesterase 1 (Homo sapiens) (UniProt P54750+Q01064+Q14123); test: Activity at PDE1 at 10 uM; assay type: protein assay; summary of the method: as §4
# [21] = molecular target: cGMP-dependent 3',5'-cyclic phosphodiesterase (Homo sapiens) (UniProt O00408); test: Activity at PDE2 at 10 uM; summary of the method: as §4
# Chain of cGMP-dependent 3',5'-cyclic phosphodiesterase (Homo sapiens) (O00408 whole entry): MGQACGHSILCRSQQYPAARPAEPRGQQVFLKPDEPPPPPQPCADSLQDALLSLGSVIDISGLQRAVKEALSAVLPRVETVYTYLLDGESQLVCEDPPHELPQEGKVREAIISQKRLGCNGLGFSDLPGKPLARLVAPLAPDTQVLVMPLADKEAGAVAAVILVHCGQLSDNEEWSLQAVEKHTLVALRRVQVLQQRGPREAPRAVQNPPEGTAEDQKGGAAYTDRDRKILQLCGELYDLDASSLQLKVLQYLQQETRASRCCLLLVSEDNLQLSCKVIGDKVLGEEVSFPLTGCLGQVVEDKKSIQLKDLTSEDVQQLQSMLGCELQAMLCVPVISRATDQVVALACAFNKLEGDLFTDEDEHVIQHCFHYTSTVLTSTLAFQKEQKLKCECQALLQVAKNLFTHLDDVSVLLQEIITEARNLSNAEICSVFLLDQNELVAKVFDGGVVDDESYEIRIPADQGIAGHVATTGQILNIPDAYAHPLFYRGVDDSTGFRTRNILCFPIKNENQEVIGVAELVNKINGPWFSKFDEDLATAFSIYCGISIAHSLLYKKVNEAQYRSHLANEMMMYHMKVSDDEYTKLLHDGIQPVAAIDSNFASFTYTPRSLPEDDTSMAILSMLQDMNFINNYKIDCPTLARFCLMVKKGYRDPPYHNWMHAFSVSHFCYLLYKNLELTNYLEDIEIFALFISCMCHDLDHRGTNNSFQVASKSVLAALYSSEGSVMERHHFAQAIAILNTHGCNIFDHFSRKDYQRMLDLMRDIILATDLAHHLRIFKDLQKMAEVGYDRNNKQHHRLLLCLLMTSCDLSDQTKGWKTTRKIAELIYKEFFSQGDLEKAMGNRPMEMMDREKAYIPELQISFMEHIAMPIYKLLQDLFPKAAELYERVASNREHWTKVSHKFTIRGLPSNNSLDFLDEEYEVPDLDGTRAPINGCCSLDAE
# [22] = Oral bioavailability in dog; assay type: ADME, organism-based, Canis lupus familiaris; conditions: in vivo; summary of the method: as §3
# [23] = molecular target: D(3) dopamine receptor (Homo sapiens) (UniProt P35462); test: Agonist activity at human D3 receptor in HEK293 cells coexpressing G-alpha-qo5 by FLIPR upto 10 uM; assay type: functional, cell-based
# Chain of D(3) dopamine receptor (Homo sapiens) (P35462 whole entry): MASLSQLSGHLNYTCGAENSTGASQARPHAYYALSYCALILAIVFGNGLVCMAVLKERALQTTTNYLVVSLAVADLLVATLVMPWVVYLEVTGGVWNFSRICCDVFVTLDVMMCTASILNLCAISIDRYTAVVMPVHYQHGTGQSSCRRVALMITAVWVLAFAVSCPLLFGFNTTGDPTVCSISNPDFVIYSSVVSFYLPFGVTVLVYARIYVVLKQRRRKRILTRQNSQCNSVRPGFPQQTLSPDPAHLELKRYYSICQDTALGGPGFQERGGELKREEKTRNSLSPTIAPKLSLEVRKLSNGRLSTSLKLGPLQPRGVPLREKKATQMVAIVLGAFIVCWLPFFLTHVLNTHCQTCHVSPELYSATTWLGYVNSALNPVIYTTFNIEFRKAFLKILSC
# D(2) dopamine receptor [24] = molecular target: T3, D(2) dopamine receptor; test: Binding affinity to human D2S receptor
# [25] = molecular target: D(2) dopamine receptor (Rattus norvegicus) (UniProt P61169); test: Agonist activity at rat D2 receptor in HEK293 cells coexpressing G-alpha-qo5 by FLIPR relative to dopamine upto 10 uM; assay type: functional, cell-based
# Chain of D(2) dopamine receptor (Rattus norvegicus) (P61169 whole entry): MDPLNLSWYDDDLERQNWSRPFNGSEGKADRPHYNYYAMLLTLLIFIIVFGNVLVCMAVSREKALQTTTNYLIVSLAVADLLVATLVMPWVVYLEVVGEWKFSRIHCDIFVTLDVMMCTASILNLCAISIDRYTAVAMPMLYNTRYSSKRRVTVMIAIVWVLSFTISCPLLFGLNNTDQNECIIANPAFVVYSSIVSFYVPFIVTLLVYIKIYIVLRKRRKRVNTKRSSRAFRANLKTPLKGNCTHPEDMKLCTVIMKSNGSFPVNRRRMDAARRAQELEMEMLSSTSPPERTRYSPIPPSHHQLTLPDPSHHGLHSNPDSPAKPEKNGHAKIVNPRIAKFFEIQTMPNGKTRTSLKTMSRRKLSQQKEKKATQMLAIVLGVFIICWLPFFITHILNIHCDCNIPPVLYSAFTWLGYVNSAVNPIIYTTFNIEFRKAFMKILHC
# Summary of the method: (§5)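 Ca2+ flux by FLIPR in HEK cells cotransfected with the D2 receptor (human, ferret or rat) plus chimeric G protein Gqo5.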
# [26] = molecular target: Phosphodiesterase 4 (Homo sapiens) (UniProt P27815+Q08499+Q07343+Q08493); test: Activity at PDE4 at 10 uM; assay type: protein assay; summary of the method: as §4
# [27] = molecular target: T4, D(4) dopamine receptor (Rattus norvegicus) (UniProt P30729); test: Agonist activity at rat D4 receptor in HEK293 cells co-expressing Galphaqo5 by FLIPR relative to dopamine; assay type: functional, cell-based
# T4 sequence (whole entry): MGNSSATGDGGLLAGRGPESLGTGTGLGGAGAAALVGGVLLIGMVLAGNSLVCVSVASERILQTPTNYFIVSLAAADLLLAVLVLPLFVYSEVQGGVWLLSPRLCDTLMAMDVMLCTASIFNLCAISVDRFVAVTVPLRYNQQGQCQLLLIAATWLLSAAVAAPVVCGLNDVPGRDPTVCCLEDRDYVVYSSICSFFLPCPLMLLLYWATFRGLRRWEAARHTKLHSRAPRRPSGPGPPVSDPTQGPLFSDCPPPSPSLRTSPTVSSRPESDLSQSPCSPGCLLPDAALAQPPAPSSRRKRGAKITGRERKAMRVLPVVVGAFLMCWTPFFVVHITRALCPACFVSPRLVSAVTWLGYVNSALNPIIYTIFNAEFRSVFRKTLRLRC
# D(2) dopamine receptor [28] = molecular target: T3, D(2) dopamine receptor; test: Agonist activity at human D2 receptor in HEK293 cells coexpressing G-alpha-qo5 by FLIPR relative to dopamine upto 10 uM; assay type: functional, cell-based; summary of the method: as §5
# [29] = molecular target: Phosphodiesterase 3 (Homo sapiens) (UniProt Q14432+Q13370); test: Activity at PDE3 at 10 uM; assay type: protein assay; summary of the method: as §4
# hERG = hERG (Homo sapiens, UniProt Q12809); test: Blockade of current at hERG expressed in HEK293 cells at 3 ug/mL; assay type: cell-based; conditions: HEK293 cells that express hERG
# Chain of hERG (Q12809 whole entry): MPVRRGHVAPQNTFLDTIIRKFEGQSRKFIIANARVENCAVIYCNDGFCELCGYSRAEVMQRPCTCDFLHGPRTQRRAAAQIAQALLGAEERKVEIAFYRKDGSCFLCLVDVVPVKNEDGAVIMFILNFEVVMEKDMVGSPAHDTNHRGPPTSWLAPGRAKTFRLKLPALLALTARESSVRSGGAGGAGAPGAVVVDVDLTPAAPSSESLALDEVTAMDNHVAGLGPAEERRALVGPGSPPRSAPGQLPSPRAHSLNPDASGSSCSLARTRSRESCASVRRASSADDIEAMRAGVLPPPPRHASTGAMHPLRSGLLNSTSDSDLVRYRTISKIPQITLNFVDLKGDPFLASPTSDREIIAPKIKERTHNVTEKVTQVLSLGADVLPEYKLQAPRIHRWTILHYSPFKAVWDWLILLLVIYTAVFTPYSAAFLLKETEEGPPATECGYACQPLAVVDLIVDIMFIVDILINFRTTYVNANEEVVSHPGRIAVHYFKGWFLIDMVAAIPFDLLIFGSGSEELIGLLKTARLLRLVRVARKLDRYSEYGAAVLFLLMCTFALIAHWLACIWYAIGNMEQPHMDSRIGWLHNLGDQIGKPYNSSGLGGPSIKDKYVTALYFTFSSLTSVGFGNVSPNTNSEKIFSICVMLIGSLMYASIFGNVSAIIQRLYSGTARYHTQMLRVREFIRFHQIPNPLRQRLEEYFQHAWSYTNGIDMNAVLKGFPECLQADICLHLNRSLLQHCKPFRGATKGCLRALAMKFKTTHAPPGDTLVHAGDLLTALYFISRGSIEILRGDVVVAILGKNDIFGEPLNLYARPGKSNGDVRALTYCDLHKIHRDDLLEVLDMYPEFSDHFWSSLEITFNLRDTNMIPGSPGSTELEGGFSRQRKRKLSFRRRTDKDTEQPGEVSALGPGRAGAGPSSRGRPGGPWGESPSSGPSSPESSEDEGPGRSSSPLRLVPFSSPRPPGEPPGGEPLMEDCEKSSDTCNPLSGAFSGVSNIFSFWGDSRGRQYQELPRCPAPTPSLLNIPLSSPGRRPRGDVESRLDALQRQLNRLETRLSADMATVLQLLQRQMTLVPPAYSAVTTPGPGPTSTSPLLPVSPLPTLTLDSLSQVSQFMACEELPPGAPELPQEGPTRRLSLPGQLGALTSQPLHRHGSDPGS
# Summary of the method: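 hERG stably expressed in HEK293 cells; whole-cell voltage clamp. Pipette: K aspartate/KCl/EGTA/MgATP, pH 7.3. Bath: NaCl-based HEPES, pH 7.4. Compound dissolved in DMSO (≤0.1%), one concentration per cell. Steps to -25 to +50 mV for 3 s, then -50 mV for 4 s, from -80 mV every 15 s; tail current measured against DMSO vehicle.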
# [30] = Effect on canine cardiac Purkinje fiber repolarization measured as prolongation of action potential duration at 1.6 ug/mL; assay type: functional, Canis lupus familiaris
# Summary of the method: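 Canine Purkinje fibres impaled with 3 M KCl microelectrodes after at least 30 min equilibration under stimulation. Bath: 131 mM NaCl, 18 mM NaHCO3, 4 mM KCl, 2 mM CaCl2. Baseline APD90 recorded at BCL 2 s, 800 and 400 ms. Each fibre then received two ascending concentrations, each with 25 min equilibration and re-recording at all three rates.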
# [31] = Oral bioavailability in monkey; assay type: ADME, organism-based, Macaca mulatta; conditions: rhesus monkey, in vivo; summary of the method: as §3
# [32] = Oral bioavailability in rat; assay type: ADME, organism-based; conditions: in vivo; summary of the method: as §3
# Mustela putorius furo [33] = organism: Mustela putorius furo; test: Induction of nausea in ferret; assay type: functional, organism-based
# D(4) dopamine receptor [34] = molecular target: T5, D(4) dopamine receptor (Rattus norvegicus, UniProt P30729); test: Agonist activity at rat D4 receptor in HEK293 cells coexpressing G-alpha-qo5 by FLIPR; assay type: functional, cell-based
# T5 sequence (P30729 whole entry): T4 sequence (whole entry)
# Rattus norvegicus [35] = test: Blockade of ABT-670-induced erctogenic activity in rat at 10 umol/kg, ip; assay type: functional, organism-based
# Rattus norvegicus [36] = test: Blockade of ABT-670-induced erctogenic activity in rat at 1 umol/kg, ip; assay type: functional, organism-based
# Rattus norvegicus [37] = test: Blockade of ABT-670-induced erctogenic activity in rat at 3 umol/kg, ip; assay type: functional, organism-based
# [38] = test system: D(2) dopamine receptor (Mustela putorius furo); test: Agonist activity at ferret D2 receptor in HEK293 cells coexpressing Galphaqo5 by FLIPR relative to dopamine upto 10 uM
structure (smiles),measurement,setting,value
Cc1ccc([N+](=O)[O-])cc1NC(=O)CN1CCC(c2cccc[n+]2[O-])CC1,EC50,D(4) dopamine receptor [1],0.134 µM
same,Activity,[2]; filed as agonist,Agonist
same,Activity,Rattus norvegicus [3],83%
Cc1cccc(C(=O)NCN2CCC(c3ccccc3)CC2)c1,Ki,D(2) dopamine receptor [4],0.235 µM
same,Activity,[5],inactive
same,Efficacy,[6],17%
COc1ccccc1C1CCN(CNC(=O)c2cccc(C)c2)CC1,Ki,D(2) dopamine receptor [4],0.027 µM
same,EC50,D(4) dopamine receptor [1],0.206 µM
same,Ki,D(4) dopamine receptor [7],0.0013 µM
same,Activity,[2]; filed as partial agonist,Partial agonist
same,EC50,D(2) dopamine receptor [8],> 10 µM
Cc1cccc(C(=O)NCN2CCC(c3ccccn3)CC2)c1,Ki,D(2) dopamine receptor [4],3.5 µM
same,bioavailability,[9],2%
same,half-life,[10],36 min
same,Activity,Rattus norvegicus [11],83%
same,EC50,D(4) dopamine receptor [1],0.009 µM
same,Ki,D(2) dopamine receptor [12],3.5 µM
same,Ki,D(4) dopamine receptor [13],0.032 µM
same,bioavailability,[14],76%
Cc1cccc(NC(=O)CN2CCC(c3cccc[n+]3[O-])CC2)c1,Activity,Mustela putorius furo [15],inactive
same,Ki,D(2) dopamine receptor [4],> 10 µM
same,Activity,[16],inactive
same,bioavailability,[9],11%
same,Activity,Rattus norvegicus [17],75%
same,Activity,[18],inactive
same,half-life,[10],30 min
same,EC50,D(4) dopamine receptor [1],0.032 µM
same,half-life,[19],18 min
same,Ki,D(4) dopamine receptor [7],0.294 µM
same,Activity,[2]; filed as agonist,Agonist
same,Activity,[20],inactive
same,Activity,[21],inactive
same,bioavailability,[22],70%
same,Activity,[23],inactive
same,Ki,D(2) dopamine receptor [24],> 10 µM
same,Activity,[25],inactive
same,Activity,[26],inactive
same,Efficacy,[27],80%
same,Activity,D(2) dopamine receptor [28],inactive
same,Activity,[29],inactive
same,bioavailability,[14],61%
same,inhibition at 3 ug/mL,hERG,44.8%
same,Activity,[30],12%
same,bioavailability,[31],28%
same,bioavailability,[32],11%
same,Activity,Mustela putorius furo [33],inactive
same,EC50,D(4) dopamine receptor [34],0.057 µM
O=c1[nH]c2ccccc2n1CCCN1CCC(n2c(=O)[nH]c3cc(Cl)ccc32)CC1,Activity,Rattus norvegicus [35],inactive
O=C(CCCN1CCC(O)(c2ccc(Cl)cc2)CC1)c1ccc(F)cc1,Activity,Rattus norvegicus [36],Active
CN1CCN(C2=Nc3cc(Cl)ccc3Nc3ccccc32)CC1,Activity,Rattus norvegicus [37],Active
Cc1cc(F)ccc1NC(=O)CN1CCC(c2cccc[n+]2[O-])CC1,Activity,Mustela putorius furo [15],inactive
same,Ki,D(2) dopamine receptor [4],> 10 µM
same,bioavailability,[9],7%
same,Activity,Rattus norvegicus [11],67%
same,EC50,D(4) dopamine receptor [1],0.06 µM
same,Ki,D(4) dopamine receptor [7],0.405 µM
same,Activity,[2]; filed as agonist,Agonist
same,Activity,[38],inactive
same,Activity,[23],inactive
same,Ki,D(2) dopamine receptor [24],> 10 µM
same,Activity,[25],inactive
same,Efficacy,[27],76%
same,Activity,D(2) dopamine receptor [28],inactive
same,Activity,Mustela putorius furo [33],inactive
same,EC50,D(4) dopamine receptor [34],0.1 µM
